The EternaBench riboswitch data

Test system: MS2 coat protein
Assay: apparent Kd, MS2 coat protein; higher = weaker binding; RNA-MaP array; FMN 200 µM where present
Method in brief: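 In 100 mM Tris-HCl pH 7.5, 80 mM KCl, 4 mM MgCl2, BSA, DTT, yeast tRNA and Tween-20, SNAP-549-labelled MS2 coat protein was titrated from 0.7 or 1.5 nM, doubling to 3 µM, over designs transcribed by stalled E. coli RNA polymerase on Illumina sequencing-chip clusters. This was done first without ligand, then with ligand held constant. After green signal was normalised to red-channel RNA signal and control-cluster median Fmax, the apparent Kd was taken as the median of filtered per-cluster binding-curve fits.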

[1] = designed as: ON switch for flavin mononucleotide, no ligand
[2] = ligand present: flavin mononucleotide, designed as: ON switch for flavin mononucleotide
[3] = designed as: OFF switch for flavin mononucleotide, no ligand
[4] = ligand present: flavin mononucleotide, designed as: OFF switch for flavin mononucleotide

Sequence: GGACGUCCCAUUAACAUGAGGAUCACCCAUGUCAAAAGACAUGAGGAUAUGCUACCUAAUUGGUAGCAGAAGGCAUGGACGUCC
- apparent Kd [1]: 878 nM
- apparent Kd [2]: 85.4 nM

Sequence: GGACGUCGGAUAAACAUGAGGAUCACCCAUGUAACUAGACAUGAGGAUAUGGAUUCUAAUUGGAUCCAGAAGGUAUCGACGUCC
- apparent Kd [1]: 193 nM
- apparent Kd [2]: 211 nM

Sequence: GGACGUCUCAUUAACAUGAGGAUCACCCAUGUCGAAAGACAUGAGGAUAUGGAUCCUAAUUGGAUCCAGAAGGCAUGGACGUCC
- apparent Kd [1]: 98 nM
- apparent Kd [2]: 582 nM

Sequence: GGACGUCUCAUUUACAUGAGGAUCACCCAUGUCGAUAGACAUGAGGAUAUGGAUCCGAAUCGGAUCCAGAAGGCAUGGACGUCC
- apparent Kd [1]: 1130 nM
- apparent Kd [2]: 63.4 nM

Sequence: GGACGUGUCGUUUACAUGAGGAUCACCCAUGUCGAUAGACAUGAGGAUAUGGAUCCGAAUCGGAUCCAGAAGGCAUGCACGUCC
- apparent Kd [1]: 260 nM
- apparent Kd [2]: 26.8 nM

Sequence: GGAGAACAUGAGGAUCACCCAUGUGGAUGGGCGCUAGGAUAUGCGAGAGGGUGAAGAGAAGCAGAAGGAGUGGAUA
- apparent Kd [1]: 141 nM
- apparent Kd [2]: 142 nM

Sequence: GGAGACCUCACAGGAUAUGCUGGACUUUGUCCAGCAGAAGGGUGAAACAUGAGGAUCACCCAUGUAAUGGUCUCCAAAUUUAAU
- apparent Kd [1]: 1030 nM
- apparent Kd [2]: 55.6 nM

Sequence: GGAGACCUCGCAGGAUAUGCUGGACUUUGUCCAGCAGAAGGGUGAAAACAUGAGGAUCACCCAUGUAUGGUCUCCAAAUUUAAU
- apparent Kd [1]: 1060 nM
- apparent Kd [2]: 54.3 nM

Sequence: GGAGAGCAAGGAUAUACAUGAGGAUCACCCAUGUACGGUCAUUUGGGCAUGUCUGUAAGUAGAAGGUGUUUUGG
- apparent Kd [3]: 45.2 nM
- apparent Kd [4]: 58.5 nM

Sequence: GGAGCAGGGUGAGGAUAUGUAAAAUUCGAAAGGACAGAAGGCACUUAACCAACAUGAGGAUCACCCAUGUAGGCGACGGCACCA
- apparent Kd [1]: 30 nM
- apparent Kd [2]: 21.8 nM

Sequence: GGAGCCGGCACCGAGGAUAUUCAUAUUAAAACAUGAGGAUCACCCAUGUGGGCCAGAAGGCCUUGGGAGAAGGCGGAUCGGCUCG
- apparent Kd [1]: 305 nM
- apparent Kd [2]: 30 nM

Sequence: GGAGCCGGCCUAGGAUAUUUCAUAAUAUUACAUGAGGAUCACCCAUGUAGGCCAGAAGGCCUUGGGAAGAAGGAGGUCGGCUCC
- apparent Kd [1]: 42.6 nM
- apparent Kd [2]: 15.9 nM

Sequence: GGAGCUCACAUUAACAUGAGGAUCACCCAUGUCUCUUGACAUGAGGAUAUGGAUCCUAAUUGGAUCCAGAAGGCAUGGAGCUCC
- apparent Kd [1]: 1650 nM
- apparent Kd [2]: 108 nM

Sequence: GGAGCUCAGAUUAACAUGAGGAUCACCCAUGUCUUUUGACAUGAGGAUAUGGAUCCUAAUUGGAUCCAGAAGGCAUGGAGCUCC
- apparent Kd [1]: 1590 nM
- apparent Kd [2]: 126 nM

Sequence: GGAGUACAUGAGGAUCACCCAUGUUGGAACAAAGUAGGAUAUGUACAAUAUUAAAUAAAAACAGAAGGACUAAGAA
- apparent Kd [1]: 47.4 nM
- apparent Kd [2]: 30.8 nM

Sequence: GGAUAACAUGAGGAUCACCCAUGUACAUGGGUACAAGGAUAUGUAAAAUAAAACAAACAAACAGAAGGUGUAAAAA
- apparent Kd [1]: 708 nM
- apparent Kd [2]: 1450 nM

Sequence: GGAUAGGACAGAGGAUAUACCGAUAGGAUCUACUAUCGAAGAAUCCUCACAUGAGGAUCACCCAUGUAGAAGGCUGUCCUAUCG
- apparent Kd [3]: 40.3 nM
- apparent Kd [4]: 646 nM

Sequence: GGAUAGGACAGAGGAUAUACCGAUAGGAUCUACUAUCGAAUAAUCCUCACAUGAGGAUCACCCAUGUAGAAGGCUGUCCUAUCG
- apparent Kd [3]: 21.3 nM
- apparent Kd [4]: 143 nM

Sequence: GGAUAGGACAGAGGAUAUACGUGCUAGAGAUACUAGCAAAAUAUCCUCACAUGAGGAUCACCCAUGUAGAAGGCUGUCCUAUCG
- apparent Kd [3]: 18.1 nM
- apparent Kd [4]: 79 nM

Sequence: GGAUAGGACAGAGGAUAUACGUGCUAGAGAUACUAGCAAGAUUUCCUCACAUGAGGAUCACCCAUGUAGAAGGCUGUCCUAUCG
- apparent Kd [3]: 13.2 nM
- apparent Kd [4]: 348 nM

Sequence: GGAUAGGACAGAGGAUAUACGUGCUAGUGAUACUAGCAAAAUUUCCUCACAUGAGGAUCACCCAUGUAGAAGGCUGUCCUAUCG
- apparent Kd [3]: 15.5 nM
- apparent Kd [4]: 453 nM

Sequence: GGAUAGGUCAGAGGAUAUACGUGCUAGAGAUACUAGCAAAAUUUCCUCACAUGAGGAUCACCCAUGUAGAAGGCUGUCCUAUCG
- apparent Kd [3]: 12.4 nM
- apparent Kd [4]: 278 nM

Sequence: GGAUCCAACACAGGAUAUGCUGGACCUUGUCCAGCAGAAGGGUGAAGAACAUGAGGAUCACCCAUGUGGAUCCAUAUAUUUAAU
- apparent Kd [1]: 240 nM
- apparent Kd [2]: 14.6 nM
